Measured values reported in ChEMBL document CHEMBL1156256, “Poly(ethylene glycol) (PEG-400) as an alternative reaction solvent for the synthesis of some new 1-(4-(4'-chlorophenyl)-2-thiazolyl)-3-aryl-5-(2-butyl-4-chloro-1H-imidazol-5yl)-2-pyrazolines and their in vitro antimicrobial evaluation” (2010).
Values after ≈ are worked out from the molar mass of the structure shown.

Key:
Candida albicans = assay: Antifungal activity against Candida albicans MTCC 183 after 24 to 48 hrs by agar diffusion method; assay type: functional
Summary of the method: (§1)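 Fungi grown on potato dextrose agar slants at 27 ± 0.2 °C for 24–48 h until sporulation. Spores suspended in sterile water with 1% Tween-80 and counted by haemocytometer (10⁶ CFU/mL). 0.1 mL spread on 2% agar PDA plates and held at 27 °C for 12 h. Wells then received 0.1 mL of compound at graded concentrations for MIC. Plates refrigerated 20 min for diffusion, then incubated at 27 ± 0.2 °C for […]. Zone read in mm. 1% DMSO used as control.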

Staphylococcus aureus = assay: Antibacterial activity against Staphylococcus aureus MTCC 96 after 24 hrs by agar diffusion method; assay type: functional; conditions: for MIC: Staphylococcus aureus, MTCC 96, 24 h
Summary of the method: (§2)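 Agar well diffusion following NCCLS. Bacteria kept on nutrient agar slants at 37 ± 0.5 °C for 24 h. Nutrient agar plates seeded with 0.1 mL of culture suspension in 0.85% sterile saline (10⁵ CFU/mL). Plates incubated at 37 ± 0.5 °C for 24 h. Zone of inhibition recorded in mm, and MIC noted. 1% DMSO used as control.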

Trichoderma viride = assay: Antifungal activity against Trichoderma viride MTCC 167 after 24 to 48 hrs by agar diffusion method; assay type: functional; summary of the method: as §1
Bacillus subtilis = assay: Antibacterial activity against Bacillus subtilis MTCC 441 after 24 hrs by agar diffusion method; assay type: functional; conditions: for MIC: Bacillus subtilis, MTCC 441, 24 h; summary of the method: as §2
Fusarium verticillioides = assay: Antifungal activity against Fusarium moniliforme MTCC 156 after 24 to 48 hrs by agar diffusion method; assay type: functional; summary of the method: as §1
Aspergillus niger = assay: Antifungal activity against Aspergillus niger MTCC 281 after 24 to 48 hrs by agar diffusion method; assay type: functional; summary of the method: as §1
Salmonella enterica = assay: Antibacterial activity against Salmonella typhi MTCC 98 after 24 hrs by agar diffusion method; assay type: functional, Salmonella enterica subsp. enterica serovar Typhi; conditions: for MIC: Salmonella enterica, MTCC 98, 24 h
Summary of the method: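 NCCLS agar diffusion. Strain kept on nutrient agar slant at 37 ± 0.5 °C for 24 h. Nutrient agar plates seeded with 0.1 mL of a 10⁵ CFU/mL suspension in sterile 0.85% saline. Plates incubated at 37 ± 0.5 °C for 24 h. Read-out: zone of inhibition (mm) and MIC.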

Penicillium chrysogenum = assay: Antifungal activity against Penicillium chrysogenum MTCC 160 after 24 to 48 hrs by agar diffusion method; assay type: functional; summary of the method: as §1
Escherichia coli = assay: Antibacterial activity against Escherichia coli MTCC 2939 after 24 hrs by agar diffusion method; assay type: functional; conditions: for MIC: Escherichia coli, MTCC 2939, 24 h; summary of the method: as §2
[1] = Fusarium verticillioides, MTCC 156
[2] = Penicillium chrysogenum, MTCC 160

Compound	inhibition zone (IZ) (Candida albicans) [mm]	MIC (Candida albicans; Candida albicans, MTCC 183) [µg/mL]	inhibition zone (IZ) (Staphylococcus aureus) [mm]	MIC (Staphylococcus aureus) [µg/mL]	inhibition zone (IZ) (Trichoderma viride) [mm]	MIC (Trichoderma viride; Trichoderma viride, MTCC 167) [µg/mL]	inhibition zone (IZ) (Bacillus subtilis) [mm]	MIC (Bacillus subtilis) [µg/mL]	inhibition zone (IZ) (Fusarium verticillioides) [mm]	MIC (Fusarium verticillioides; [1]) [µg/mL]	inhibition zone (IZ) (Aspergillus niger) [mm]	MIC (Aspergillus niger; Aspergillus niger, MTCC 281) [µg/mL]	inhibition zone (IZ) (Salmonella enterica) [mm]	MIC (Salmonella enterica) [µg/mL]	inhibition zone (IZ) (Penicillium chrysogenum) [mm]	MIC (Penicillium chrysogenum; [2]) [µg/mL]	inhibition zone (IZ) (Escherichia coli) [mm]	MIC (Escherichia coli) [µg/mL]	other results
CCCCc1nc(Cl)c(C2CC(c3cc(Cl)cc(Cl)c3O)=NN2c2nc(-c3ccc(Cl)cc3)cs2)[nH]1 (stereo not drawn)	16	25 (≈ 43 µM)	16	25 (≈ 43 µM)	18	25 (≈ 43 µM)	22	25 (≈ 43 µM)	15	25 (≈ 43 µM)	19	25 (≈ 43 µM)	18	25 (≈ 43 µM)	18	25 (≈ 43 µM)	21	25 (≈ 43 µM)	–
CCCCc1nc(Cl)c(C2CC(c3cc(Cl)c(C)c(Br)c3O)=NN2c2nc(-c3ccc(Cl)cc3)cs2)[nH]1 (stereo not drawn)	12	50 (≈ 78.1 µM)	11	50 (≈ 78.1 µM)	16	50 (≈ 78.1 µM)	18	25 (≈ 39.1 µM)	15	25 (≈ 39.1 µM)	15	25 (≈ 39.1 µM)	12	50 (≈ 78.1 µM)	9	50 (≈ 78.1 µM)	15	25 (≈ 39.1 µM)	–
CCCCc1nc(Cl)c(C2CC(c3ccccc3O)=NN2c2nc(-c3ccc(Cl)cc3)cs2)[nH]1 (stereo not drawn)	15	25 (≈ 48.8 µM)	13	50 (≈ 97.6 µM)	16	25 (≈ 48.8 µM)	16	50 (≈ 97.6 µM)	13	25 (≈ 48.8 µM)	14	25 (≈ 48.8 µM)	10	50 (≈ 97.6 µM)	14	25 (≈ 48.8 µM)	15	50 (≈ 97.6 µM)	–
CCCCc1nc(Cl)c(C2CC(c3ccc(Cl)cc3)=NN2c2nc(-c3ccc(Cl)cc3)cs2)[nH]1 (stereo not drawn)	14	25 (≈ 47.1 µM)	12	50 (≈ 94.2 µM)	11	50 (≈ 94.2 µM)	14	50 (≈ 94.2 µM)	11	50 (≈ 94.2 µM)	12	50 (≈ 94.2 µM)	10	50 (≈ 94.2 µM)	10	50 (≈ 94.2 µM)	16	25 (≈ 47.1 µM)	–
CCCCc1nc(Cl)c(C2CC(c3ccc(N)cc3)=NN2c2nc(-c3ccc(Cl)cc3)cs2)[nH]1 (stereo not drawn)	–	> 100	10	50 (≈ 97.8 µM)	12	50 (≈ 97.8 µM)	8	50 (≈ 97.8 µM)	–	> 100	14	25 (≈ 48.9 µM)	–	> 100	10	50 (≈ 97.8 µM)	12	50 (≈ 97.8 µM)	–
CCCCc1nc(Cl)c(C2CC(c3cc(C)ccc3O)=NN2c2nc(-c3ccc(Cl)cc3)cs2)[nH]1 (stereo not drawn)	10	50 (≈ 95 µM)	–	> 100	8	50 (≈ 95 µM)	12	50 (≈ 95 µM)	11	50 (≈ 95 µM)	12	50 (≈ 95 µM)	–	> 100	–	> 100	11	50 (≈ 95 µM)	–
CCCCc1nc(Cl)c(C2CC(c3cc(Cl)cc(Br)c3O)=NN2c2nc(-c3ccc(Cl)cc3)cs2)[nH]1 (stereo not drawn)	16	25 (≈ 39.9 µM)	16	25 (≈ 39.9 µM)	15	25 (≈ 39.9 µM)	15	25 (≈ 39.9 µM)	10	50 (≈ 79.9 µM)	18	25 (≈ 39.9 µM)	18	25 (≈ 39.9 µM)	16	25 (≈ 39.9 µM)	21	25 (≈ 39.9 µM)	–
CCCCc1nc(Cl)c(C2CC(c3cc(Br)cc(Br)c3O)=NN2c2nc(-c3ccc(Cl)cc3)cs2)[nH]1 (stereo not drawn)	20	25 (≈ 37.3 µM)	18	25 (≈ 37.3 µM)	18	25 (≈ 37.3 µM)	21	25 (≈ 37.3 µM)	14	25 (≈ 37.3 µM)	20	25 (≈ 37.3 µM)	19	25 (≈ 37.3 µM)	18	25 (≈ 37.3 µM)	22	25 (≈ 37.3 µM)	–
CCCCc1nc(Cl)c(C2CC(c3cc(Cl)ccc3O)=NN2c2nc(-c3ccc(Cl)cc3)cs2)[nH]1 (stereo not drawn)	16	25 (≈ 45.7 µM)	16	25 (≈ 45.7 µM)	15	25 (≈ 45.7 µM)	18	25 (≈ 45.7 µM)	15	25 (≈ 45.7 µM)	16	25 (≈ 45.7 µM)	12	50 (≈ 91.4 µM)	12	25 (≈ 45.7 µM)	18	25 (≈ 45.7 µM)	–
NYSTATIN	18	–	–	–	18	–	–	–	16	–	18	–	–	–	16	–	–	–	MIC (Candida albicans): 25 µg/mL; MIC (Trichoderma viride): 25 µg/mL; MIC (Fusarium verticillioides): 25 µg/mL; MIC (Aspergillus niger): 25 µg/mL; MIC (Penicillium chrysogenum): 25 µg/mL
CCCCc1nc(Cl)c(C2CC(c3cc(Cl)c(C)cc3O)=NN2c2nc(-c3ccc(Cl)cc3)cs2)[nH]1 (stereo not drawn)	–	> 100	12	50 (≈ 89.1 µM)	14	25 (≈ 44.6 µM)	–	> 100	11	50 (≈ 89.1 µM)	12	50 (≈ 89.1 µM)	9	50 (≈ 89.1 µM)	13	25 (≈ 44.6 µM)	14	50 (≈ 89.1 µM)	–
CCCCc1nc(Cl)c(C2CC(c3cc(I)cc(I)c3O)=NN2c2nc(-c3ccc(Cl)cc3)cs2)[nH]1 (stereo not drawn)	18	25 (≈ 32.7 µM)	16	25 (≈ 32.7 µM)	20	25 (≈ 32.7 µM)	20	25 (≈ 32.7 µM)	16	25 (≈ 32.7 µM)	19	25 (≈ 32.7 µM)	18	25 (≈ 32.7 µM)	16	25 (≈ 32.7 µM)	20	25 (≈ 32.7 µM)	–
CN(C)[C@@H]1C(O)=C(C(N)=O)C(=O)[C@@]2(O)C(O)=C3C(=O)c4c(O)cccc4[C@@](C)(O)[C@H]3C[C@@H]12 [TETRACYCLINE]	–	–	30	25 (≈ 56.3 µM)	–	–	32	25 (≈ 56.3 µM)	–	–	–	–	28	25 (≈ 56.3 µM)	–	–	30	25 (≈ 56.3 µM)	–
